Data from publication PMC10515777 (bioRxiv, 2024).

Assays:
WT CFTR = WT CFTR (Homo sapiens, UniProt P13569); assay: Inside-out patch clamp recording of macroscopic currents, WT CFTR; type: biochemical; conditions: for change of CFTR currents: enantiomers perfused at 100 M, inside-out patches, 3 mM ATP
Procedure, shortened: (§1)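 WT, S308A or Y304A CFTR (mutants made by site-directed mutagenesis), C-terminally GFP-tagged in BacMam vector, transfected into CHO cells, then 2% FBS at 30 °C for 2 days. Excised inside-out patches were phosphorylated with 25 units/ml PKA plus 3 mM ATP and held at −30 mV, 25 °C, pH 7.4 NMDG solutions. Fold stimulation is the current ratio with/without perfused compound. Dose-response currents were normalized to pre-titration ATP current and fitted for EC50. Means ± SE of patches.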

S308A CFTR = S308A CFTR (Homo sapiens, UniProt P13569, S308A); assay: Inside-out patch clamp recording, S308A CFTR; type: biochemical; conditions: inside-out patches, 3 mM ATP
S308A CFTR, sequence (P13569 whole entry S308A): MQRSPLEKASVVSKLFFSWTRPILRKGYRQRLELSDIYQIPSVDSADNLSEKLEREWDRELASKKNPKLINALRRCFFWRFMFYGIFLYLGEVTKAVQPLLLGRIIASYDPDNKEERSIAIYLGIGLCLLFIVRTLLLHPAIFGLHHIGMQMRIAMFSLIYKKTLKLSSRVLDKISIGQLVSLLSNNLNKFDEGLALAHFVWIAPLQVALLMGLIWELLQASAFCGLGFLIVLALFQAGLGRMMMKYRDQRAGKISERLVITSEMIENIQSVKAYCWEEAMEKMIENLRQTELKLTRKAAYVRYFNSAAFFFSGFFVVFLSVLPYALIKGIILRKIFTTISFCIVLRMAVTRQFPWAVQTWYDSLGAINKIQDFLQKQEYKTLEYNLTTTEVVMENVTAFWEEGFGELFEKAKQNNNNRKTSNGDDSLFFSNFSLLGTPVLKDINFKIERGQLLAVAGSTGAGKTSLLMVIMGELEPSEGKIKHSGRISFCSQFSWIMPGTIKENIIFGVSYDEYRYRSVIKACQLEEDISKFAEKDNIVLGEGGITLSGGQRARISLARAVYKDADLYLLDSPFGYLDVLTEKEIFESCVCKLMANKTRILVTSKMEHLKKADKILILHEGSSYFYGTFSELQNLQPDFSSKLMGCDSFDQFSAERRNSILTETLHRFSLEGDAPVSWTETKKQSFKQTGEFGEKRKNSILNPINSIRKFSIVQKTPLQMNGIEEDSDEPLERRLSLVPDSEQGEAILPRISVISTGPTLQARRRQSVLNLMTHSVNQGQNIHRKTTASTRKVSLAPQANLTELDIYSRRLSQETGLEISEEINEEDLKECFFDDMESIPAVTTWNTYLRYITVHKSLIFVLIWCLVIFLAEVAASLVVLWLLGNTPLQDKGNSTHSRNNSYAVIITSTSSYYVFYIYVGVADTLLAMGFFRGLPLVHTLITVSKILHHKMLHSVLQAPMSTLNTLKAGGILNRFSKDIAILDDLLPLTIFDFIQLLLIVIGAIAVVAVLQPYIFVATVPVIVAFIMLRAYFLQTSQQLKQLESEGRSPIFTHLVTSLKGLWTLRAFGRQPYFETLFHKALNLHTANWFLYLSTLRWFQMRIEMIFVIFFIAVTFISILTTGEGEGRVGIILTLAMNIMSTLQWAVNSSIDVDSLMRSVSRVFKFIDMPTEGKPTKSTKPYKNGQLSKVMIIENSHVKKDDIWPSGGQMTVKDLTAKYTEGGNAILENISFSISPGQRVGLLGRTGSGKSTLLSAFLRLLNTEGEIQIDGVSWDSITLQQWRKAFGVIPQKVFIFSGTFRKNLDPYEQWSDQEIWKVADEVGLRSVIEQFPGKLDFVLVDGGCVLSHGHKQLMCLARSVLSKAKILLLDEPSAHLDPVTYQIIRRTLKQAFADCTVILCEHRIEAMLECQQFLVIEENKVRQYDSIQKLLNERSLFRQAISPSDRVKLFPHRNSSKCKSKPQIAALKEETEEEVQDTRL
Procedure, shortened: as §1

Y304A CFTR = Y304A CFTR (Homo sapiens, UniProt P13569, Y304A); assay: Inside-out patch clamp recording, Y304A CFTR; type: biochemical; conditions: inside-out patches, 3 mM ATP
Y304A CFTR, sequence (P13569 whole entry Y304A): as the sequence (P13569 whole entry S308A) above, with Y304A, A308S counted along it
Procedure, shortened: as §1

[1] = ref [8]; cited from earlier work
[2] = ref [9],[10]; cited from earlier work

WT CFTR, sequence (P13569 whole entry, the tested form may be a part): as the sequence (P13569 whole entry S308A) above, with A308S counted along it

## C[C@H](COc1ccccc1)C(=O)n1nc(N)c2ccc(F)cc21 [(R)-’853, (R)-1-(3-Amino-6-fluoro-1H-indazol-1-yl)-2-methyl-3-phenoxypropan-1-one]
WT CFTR
  change of CFTR currents: 0.89 fold

## C[C@H](COc1ccccc1)C(=O)n1nc(N)c2ccc(C(N)=O)cc21 [Compound I1422, (R)-3-Amino-1-(2-methyl-3-phenoxypropanoyl)-1H-indazole-6-carboxamide]
WT CFTR
  IC50: 41000 nM

## C[C@H](COc1ccccc1)C(=O)n1ncc2ccc(C(N)=O)cc21 [Compound I1412, (R)-1-(2-Methyl-3-phenoxypropanoyl)-1H-indazole-6-carboxamide]
S308A CFTR
  effect of alanine substitution S308A on compound activity: eliminated the activity
Y304A CFTR
  effect of alanine substitution Y304A on compound activity: eliminated the activity
WT CFTR
  IC50: 21000 nM

## C[C@@H](COc1ccc(F)cc1)C(=O)n1nc(N)c2ccc(F)cc21 [(S)-SX263, (S)-1-(3-Amino-6-fluoro-1H-indazol-1-yl)-3-(4-fluorophenoxy)-2-methylpropan-1-one]
WT CFTR
  EC50: 136 ± 60 nM

## C[C@@H](COc1ccccc1)C(=O)n1nc(N)c2ccc(F)cc21 [(S)-’853, (S)-1-(3-Amino-6-fluoro-1H-indazol-1-yl)-2-methyl-3-phenoxypropan-1-one]
S308A CFTR
  effect of alanine substitution S308A on compound activity: abolished the potentiating effect
Y304A CFTR
  effect of alanine substitution Y304A on compound activity: abolished the potentiating effect
WT CFTR
  EC50: 2100 ± 900 nM
  change of CFTR currents: 1.5 fold

## C[C@@H](COc1ccccc1)C(=O)n1nc(N)c2ccc(CO)cc21 [Compound I1408, (S)-1-(3-Amino-6-(hydroxymethyl)-1H-indazol-1-yl)-2-methyl-3-phenoxypropan-1-one]
WT CFTR
  EC50: 93 ± 42 nM

## CC(C)(C)c1cc(C(C)(C)C)c(NC(=O)c2c[nH]c3ccccc3c2=O)cc1O [Ivacaftor, N-(2,4-di-tert-butyl-5-hydroxyphenyl)-4-oxo-1,4-dihydroquinoline-3-carboxamide]
[1]
  water solubility: < 0.05 µg/mL
[2]
  bound to plasma proteins: 99%
